Our source for the IC50 and Toxicity ratio values is ChEMBL document CHEMBL1129597, “2-[2'-(Dimethylamino)ethyl]-1,2-dihydro- 3H-dibenz[de,h]isoquinoline-1,3-diones with substituents at positions 4, 8, 9, 10, and 11. Synthesis, antitumor activity, and quantitative structure-activity relationships” (J Med Chem, 1996).

One assay concerns A549. Kind of assay: Activity against A549 cancer cell line. The class given is functional, cell-based. To be noted: Homo sapiens.
For assay [1], the system named is L1210. The experiment in a line: Antitumor activity against sensitive L1210 murine leukemia cell lines. To be noted: Mus musculus. The format is functional, cell-based. Put shortly: (§1)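 Murine L1210 leukemia cells, sensitive or MDR subline, in culture. Continuous drug exposure during MTT assay. Five concentrations per analogue, six determinations per concentration. The IC50 was derived.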

The test system of assay [2] is L1210. Kind of assay: Antitumor activity against murine leukemia L1210 cell line. The class given is functional, cell-based. To be noted: Mus musculus. Put shortly: as §1
Assay [3] deals with MCF7. The experiment in a line: Antitumor activity against human mammary carcinoma mitoxantrone-resistant […] breast cell line. The class given is functional, cell-based.
For assay [4], the system named is MCF7. The experiment in a line: Antitumor activity against human mammary carcinoma doxorubicin-resistant […] breast cell line. The format is functional, cell-based.
Assay [5] relates to MCF7. Kind of assay: Antitumor activity against human mammary carcinoma sensitive […] breast cell line. The format is functional, cell-based.
A further assay has as its system OVCAR-3. The experiment in a line: Antitumor activity against human ovarian OVCAR-3 cell lines. The class given is functional, cell-based. Put shortly:
(§2)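 Cultured human tumor cells (melanoma UACC375, ovarian OVCAR3) under continuous drug exposure. Growth was read by sulforhodamine or MTT assay. Five concentrations per analogue, six determinations per concentration. IC50 values were derived from these.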

For another assay, the species on record is Rattus norvegicus. The experiment in a line: Cardiotoxicity measured by the ATP/protein ratio compared with untreated controls using neonatal rat heart myocyte assay. The format is functional. Put shortly: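 Neonatal rat heart myocytes exposed to drug for 1 h. The ATP/protein ratio was measured versus untreated control myocytes. IC50 is the concentration reducing this ratio to 50% of control.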

For assay [6], the system named is WiDr. The experiment in a line: Activity against human colon carcinoma sensitive WiDr cell line. The class given is functional, cell-based.
For assay [7], the system named is WiDr. The experiment in a line: Activity against human colon carcinoma multi drug resistant (MDR)-WiDr cell line. The format is functional, cell-based.
The test system of another assay is UACC-375. Kind of assay: Antitumor activity against human melanoma UACC375 cell line. The format is functional, cell-based. Put shortly:
as §2

Assay [8] in a line: The quotient of the IC50 in the myocytes divided by the mean IC50 in the three cell lines. The class given is functional. The procedure, abridged: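 Calculated index: the myocyte IC50 divided by the mean IC50 across three tumor lines (sensitive L1210, melanoma UACC375, ovarian OVCAR3).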

Take `CN(C)CCN1C(=O)c2cccc3cc4ccc([N+](=O)[O-])cc4c(c23)C1=O`: the IC50 in the assay on A549 came to 2.5 nM; in the assay with L1210 [1] it was 25 nM; with L1210 [2], 25 nM; with MCF7 [3], 14 nM; in the assay on MCF7 [4], 8.7 nM; in the assay on MCF7 [5], 13 nM. Also, the 50% inhibitory concentration (IC50) with OVCAR-3 turned out to be 23 nM; in the assay filed under Rattus norvegicus, 801 nM; in the assay with WiDr [6], 9.5 nM; in the assay with WiDr [7] it was 74 nM; in the assay on UACC-375, 18 nM. Besides, the Toxicity ratio in [8] was 36.
For `CN(C)CCN1C(=O)c2cccc3cc4ccc(C#N)cc4c(c23)C1=O`, the IC50 is 2.2 nM with A549; 15 nM in the assay with L1210 [1]; 13 nM in the assay on L1210 [2]; 12 nM in the assay with MCF7 [3]; 20 nM in the assay with MCF7 [4]; 13 nM with MCF7 [5]. The IC50 was found to be 12 nM with OVCAR-3; 105 nM in the assay listed under Rattus norvegicus; 11 nM in the assay with WiDr [6]; 16 nM with WiDr [7]; 10 nM in the assay with UACC-375. Besides, the Toxicity ratio in assay [8] came to 9.
On to `CN(C)CCN1C(=O)c2cccc3cc4cccc(Cl)c4c(c23)C1=O`, for which the IC50 in the assay on A549 is 61 nM; with L1210 [1], 1780 nM; in the assay on L1210 [2], 617 nM; with MCF7 [3] it was 120 nM; in the assay with MCF7 [4], 710 nM; with MCF7 [5] it was 340 nM. The concentration for half-maximal inhibition (IC50) in the assay with OVCAR-3 came out at 9000 nM; in the assay listed under Rattus norvegicus it was 8230 nM; in the assay on WiDr [6] it was 390 nM; with WiDr [7], 1000 nM; with UACC-375, 2060 nM. Besides, the Toxicity ratio in assay [8] stood at 1.9.
Consider `CN(C)CCNc1ccc2cc3ccccc3c3c2c1C(=O)N(CCN(C)C)C3=O`, for which the IC50 in the assay with A549 came to 78 nM; with L1210 [1], 210 nM; with L1210 [2], 245 nM; in the assay with MCF7 [3], 230 nM; in the assay on MCF7 [4], 530 nM; in the assay on MCF7 [5] it was 190 nM. Besides, the 50% inhibitory concentration (IC50) was 715 nM in the assay with OVCAR-3; 734 nM in the assay listed under Rattus norvegicus; 400 nM in the assay with WiDr [6]; 680 nM in the assay on WiDr [7]; 390 nM with UACC-375. The Toxicity ratio in [8] stood at 1.7.
In the case of `Cc1ccc2cc3cccc4c3c(c2c1)C(=O)N(CCN(C)C)C4=O`, the IC50 was determined as 14 nM in the assay on A549; 41 nM with L1210 [1]; 54 nM in the assay on L1210 [2]; 90 nM in the assay on MCF7 [3]; 140 nM with MCF7 [4]; 110 nM in the assay with MCF7 [5]. In addition, the concentration for half-maximal inhibition (IC50) was 68 nM in the assay on OVCAR-3; 1000 nM in the assay listed under Rattus norvegicus; 120 nM in the assay on WiDr [6]; 120 nM with WiDr [7]; 81 nM with UACC-375. Moreover, the Toxicity ratio in [8] is 16.
Regarding `CN(C)CCN1C(=O)c2cccc3cc4ccc(-c5ccccc5)cc4c(c23)C1=O`, the half-inhibitory concentration (IC50) with A549 came out at 120 nM; in the assay with L1210 [1] it was 70 nM; in the assay with L1210 [2], 128 nM; with MCF7 [3], 33 nM; in the assay on MCF7 [4], 190 nM; in the assay with MCF7 [5], 70 nM. Besides, the 50% inhibitory concentration (IC50) in the assay with OVCAR-3 was determined as 348 nM; in the assay with WiDr [6], 180 nM; with WiDr [7] it was 320 nM; with UACC-375, 1860 nM.
`CN(C)CCN1C(=O)c2cccc3cc4ccc(Cl)cc4c(c23)C1=O`: the IC50 was 8.2 nM in the assay on A549; 5.1 nM in the assay with L1210 [1]; 7.7 nM with L1210 [2]; 48 nM with MCF7 [3]; 8 nM in the assay with MCF7 [4]; 58 nM in the assay with MCF7 [5]. The concentration for half-maximal inhibition (IC50) was 64 nM with OVCAR-3; 771 nM in the assay listed under Rattus norvegicus; 17 nM in the assay on WiDr [6]; 85 nM in the assay with WiDr [7]; 64 nM in the assay with UACC-375. The Toxicity ratio in assay [8] was 18.
With `CN(C)CCN1C(=O)c2cccc3cc4cccc(O)c4c(c23)C1=O`, the IC50 is 40 nM in the assay on A549; 189 nM in the assay on L1210 [1]; 189 nM in the assay with L1210 [2]; 80 nM in the assay on MCF7 [3]; 200 nM with MCF7 [4]; 81 nM in the assay on MCF7 [5]. The 50% inhibitory concentration (IC50) in the assay on OVCAR-3 came to 1890 nM; in the assay listed under Rattus norvegicus it was 15400 nM; in the assay on WiDr [6], 100 nM; with WiDr [7], 270 nM; in the assay on UACC-375, 540 nM. In assay [8], the Toxicity ratio amounted to 18.
Turning to `CN(C)CCN1C(=O)c2cccc3cc4ccc(F)cc4c(c23)C1=O`, the IC50 with A549 was 4.8 nM; in the assay with L1210 [1] it was 8.1 nM; in the assay with MCF7 [3], 12 nM; in the assay on MCF7 [4] it was 25 nM; in the assay on MCF7 [5], 15 nM; in the assay with OVCAR-3, 6.7 nM. For the same compound, the 50% inhibitory concentration (IC50) was found to be 456 nM in the assay filed under Rattus norvegicus, 17 nM in the assay on WiDr [6], 13 nM with WiDr [7] and 16 nM in the assay on UACC-375. The Toxicity ratio in assay [8] is recorded as 45.6.
For the compound `CN(C)CCN1C(=O)c2cccc3cc4ccc(I)cc4c(c23)C1=O`, the IC50 was 31 nM with A549; 312 nM in the assay with L1210 [1]; 52 nM in the assay with L1210 [2]; 49 nM in the assay on MCF7 [3]; 59 nM in the assay with MCF7 [4]; 42 nM in the assay with MCF7 [5]. For the same compound, the IC50 in the assay with OVCAR-3 came out at 176 nM; in the assay filed under Rattus norvegicus, 4790 nM; in the assay on WiDr [6], 40 nM; in the assay with WiDr [7], 130 nM; in the assay with UACC-375, 624 nM. For the same compound, in [8], the Toxicity ratio amounted to 13.
For `COc1ccc2cc3ccccc3c3c2c1C(=O)N(CCN(C)C)C3=O`, the 50% inhibitory concentration (IC50) in the assay on A549 amounted to 81 nM; in the assay with L1210 [1], 70 nM; in the assay on L1210 [2] it was 179 nM; in the assay on MCF7 [3], 520 nM; with MCF7 [4], 690 nM; with MCF7 [5], 350 nM. Besides, the IC50 in the assay on OVCAR-3 stood at 507 nM; in the assay with WiDr [6], 660 nM; in the assay on WiDr [7], 900 nM; in the assay with UACC-375, 182 nM.
As to `CN(C)CCN1C(=O)c2cccc3cc4cc(Cl)ccc4c(c23)C1=O`, the IC50 is 9.9 nM with A549; 7.7 nM in the assay on L1210 [1]; 7.7 nM in the assay on L1210 [2]; 68 nM with MCF7 [3]; 71 nM with MCF7 [4]; 49 nM with MCF7 [5]. Further, the IC50 with OVCAR-3 stood at 231 nM; in the assay filed under Rattus norvegicus it was 1540 nM; in the assay with WiDr [6] it was 100 nM; in the assay on WiDr [7] it was 140 nM; with UACC-375, 90 nM. Further, the Toxicity ratio in [8] stood at 14.
Consider `CN(C)CCN1C(=O)c2cccc3cc4c(O)cccc4c(c23)C1=O`, for which the concentration for half-maximal inhibition (IC50) in the assay on A549 worked out at 60 nM; with L1210 [1], 108 nM; with L1210 [2] it was 67 nM; with MCF7 [3], 120 nM; in the assay on MCF7 [4], 230 nM; in the assay on MCF7 [5], 83 nM. For the same compound, the IC50 amounted to 216 nM in the assay with OVCAR-3; 2950 nM in the assay filed under Rattus norvegicus; 130 nM with WiDr [6]; 900 nM in the assay with WiDr [7]; 270 nM with UACC-375. In addition, in [8], the Toxicity ratio was 15.
Regarding `COc1cccc2c3c4c(cccc4cc12)C(=O)N(CCN(C)C)C3=O`, the IC50 was 4.8 nM with A549; 13 nM with L1210 [1]; 18 nM with L1210 [2]; 5.4 nM in the assay on MCF7 [3]; 67 nM in the assay on MCF7 [4]; 120 nM in the assay with MCF7 [5]. In addition, the IC50 was 52 nM in the assay with OVCAR-3; 806 nM in the assay filed under Rattus norvegicus; 9 nM in the assay on WiDr [6]; 30 nM in the assay with WiDr [7]; 52 nM in the assay on UACC-375. Besides, the Toxicity ratio in assay [8] worked out at 21.

As a reminder, the IC50 is the concentration that inhibits the measured activity by half.
